Source: PubChem (several laboratories)
A1 inh – inhibitors of the anti-apoptotic protein A1, read as caspase activation; caspase activation, % (concentration not given with the values); 330,000 compounds, 0.066% hits; MEF A1-2A-BIM cells, Caspase-Glo 3/7 luminescence, 3 h; percent of clofoctol response, vehicle zero;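 active means over half of replicate activation scores above 10%, or exactly half above 10 with the replicate mean above 10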
MC4R antag cAMP – human MC4R antagonism in cAMP assay; 360,000 compounds, 0.48% hits; P32245; inhibition, % at 6.5 µM; MC4R-expressing cells, MTII-stimulated cAMP, LANCE TR-FRET;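 active means inhibition above its plate's cutoff, the mean of tested wells on that plate plus 3 SD, cut at about 29% in these data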;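 further: 0% = Melanotan II alone and 100% = Melanotan II plus saturating MCL0020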
Target sequence (P32245 whole entry, looked up): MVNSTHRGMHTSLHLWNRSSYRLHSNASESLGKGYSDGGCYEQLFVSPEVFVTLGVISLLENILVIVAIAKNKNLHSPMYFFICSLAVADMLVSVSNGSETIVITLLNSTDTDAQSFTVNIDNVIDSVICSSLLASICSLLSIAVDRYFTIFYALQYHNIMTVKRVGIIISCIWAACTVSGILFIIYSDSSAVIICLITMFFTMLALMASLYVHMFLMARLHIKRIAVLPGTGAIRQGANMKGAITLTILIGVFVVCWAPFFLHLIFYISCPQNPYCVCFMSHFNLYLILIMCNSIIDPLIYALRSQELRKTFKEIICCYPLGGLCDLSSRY
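material = U2OS cells stably expressing human melanocortin 4 receptor (MC4R) | also added = Melanotan II challenge | dosing = single nominal compound dose of 6.5 µM | detection = TR-FRET with Eu-cAMP and labeled anti-cAMP, 671 nm | replication = singlicate | timing = compound 30 min, challenge 1 h, detection 1 h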
MC4R ag barr – activates human MC4R beta-arrestin recruitment; P32245; U2OS MC4R beta-arrestin complementation, luminescence; percent of melanotan II response, DMSO zero; activation, % at 8.9 µM; 360,000 compounds, 0.98% hits; AID 540308;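 active means activation above a per-plate cutoff, the mean activation of sample wells on that plate plus 3 SD, cut at about 8% in these data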
UPR CHOP act – apoptotic UPR (CHOP) activation; CHO-CHOP luciferase reporter, luminescence; percent of tunicamycin response over DMSO baseline; activation, % at 10 µM; 330,000 compounds, 0.34% hits; AID 449763;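 active means at 10 µM dose, activation of 40% or more, normalized to positive control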;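 further: 100% = tunicamycin at 10 µg/mL and 0% = DMSO alone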
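Assay system: CHO-CHOP cells, stable luciferase reporter of PERK-eIF2a-CHOP signalling / Buffer or medium: F12 plus 10% serum / Compound dosing: one dose, 10 µM in 0.5% DMSO / Times: 6 h compound treatment, 37 °C / Technique: luciferase luminescence / Read-out: % reporter activation, DMSO baseline versus tunicamycin full activation / Benchmarks: tunicamycin and DMSO controls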
UPR XBP1 act – adaptive UPR (XBP1) activation. CHO-XBP1 luciferase reporter, IRE1-XBP1 UPR activation, luminescence; percent of tunicamycin response, DMSO as zero. activation, % at 20 µM. 330,000 compounds, 0.33% hits. AID 463104;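 active means versus positive control, 20 µM dose yields 30% or more activation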;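 further: 100% = tunicamycin at 10 µg/mL and 0% = DMSO only wells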
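Assay system: IRE1-XBP1 luciferase reporter CHO line. Input: 1000 cells/well. Buffer or medium: F12 with 10% serum. Doses: 20 µM, 1% DMSO. Times: overnight seeding at 37 °C, 6 h compound treatment at 37 °C. Technique: Steady-Glo luciferase glow luminescence, 10 min after reagent addition.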
U2OS cAMP counter – nonselective cAMP signaling inhibitor, MC4R antagonist counter-screen. parental U2OS, forskolin cAMP, LANCE TR-FRET. 1,600 compounds, 26% hits. shares compounds with MC4R antag cAMP. inhibition, % at 6.5 µM;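 active means mean inhibition over triplicates above the low-control well mean plus 3 SD, set per campaign, cut at about 13% in these data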;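 further: signal is single emission at 671 nm which falls as cellular cAMP rises; 0% = forskolin-stimulated wells and 100% = buffer without forskolin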
MC4R antag conf – human MC4R cAMP antagonism confirmation. shares compounds with MC4R antag cAMP. MC4R-expressing cells, MTII-stimulated cAMP, TR-FRET. inhibition, % at 6.5 µM. 1,600 compounds, 27% hits; in the data active means inhibition above about 29%;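 further: 0% = agonist stimulated wells alone and 100% = agonist stimulated wells plus saturating reference antagonist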
An asterisk follows results filed as active; . = no result given; + = active, no number. Sampled rows, rich in hits. Any-hit rate of the full collection: about 2%.

SMILES	A1 inh	MC4R antag cAMP	MC4R ag barr	UPR CHOP act	UPR XBP1 act	U2OS cAMP counter	MC4R antag conf
COCCCC1CCN(Cc2nc(-c3ccccc3)no2)CC1	0	30*	2	1	2	0	-7
CCS(=O)(=O)c1ccc2oc(Nc3cccc(OC)c3)nc2c1	0	31*	1	4	1	1	-9
COc1ccc(-c2csc(NC(=O)c3ccc(N4C(=O)CCC4=O)cc3)n2)cc1	-1	50*	1	-3	2	25*	42*
O=C(COC(=O)CNC(=O)c1ccc2c(c1)OCO2)Nc1ncc(Cl)cc1Cl	0	30*	-2	-2	-3	14*	23
COc1ccc(CCNC(=O)Nc2nc(C(N)COCc3ccccc3)cs2)cc1OC (centres undefined)	.	-1	-1	.	.	.	.
Clc1ccc(-c2cc3nc(NCc4cccc(Cl)c4)ccn3n2)cc1	.	7	1	.	.	.	.
Cc1cc(C)nc(SCc2nnc(SCC(=O)O)n2-c2ccccc2)n1	1	31*	1	-1	-3	-2	1
CCN(CC)c1ccc2c(O)cc(=O)oc2c1	0	4	-1	-1	1	.	.
CC(=O)COc1ccc2c(-c3cccc([N+](=O)[O-])c3)cc(=O)oc2c1	0	14	0	0	0	.	.
COc1ccc2nc(Cl)c(C=O)c(N3CCOCC3)c2c1	.	0	0	.	.	.	.
CN(C)c1ccc(CC(=O)N2CCCCC2c2cc(C(=O)Nc3cccc4c3CCCC4)no2)cc1 (centres undefined)	.	9	2	.	.	.	.
Cc1ccc(S(=O)(=O)N(C)CC(=O)OCC(=O)NC(=O)NC(C)C)cc1	0	29*	-3	0	1	10	23
O=C(COC(=O)CNC(=O)c1cccc([N+](=O)[O-])c1)Nc1nc2ccccc2s1	0	31*	-2	2	0	7	13
CCOC(=O)c1ccc2ncc(C(=O)OCC)c(Nc3ccc(N4CCOCC4)cc3)c2c1	-1	48*	1	0	-1	3	48*
CCc1nc2ccc(C(=O)NCc3ccc4c(c3)OCO4)cn2c1N(CCC(C)C)CCN(C)C	.	31*	-1	.	.	1	47*
CCn1c2ccccc2c2cc(NC(=O)N3CCCCC3)ccc21	.	-2	-3	.	.	.	.
COc1cccc(C(=O)NCCS(=O)(=O)N2CCN(c3ccccc3)CC2)c1OC	.	2	1	.	.	.	.
CN(/N=C/c1cc(Cl)cc(Cl)c1O)c1c(Cl)cccc1[N+](=O)[O-]	2	30*	0	1	-3	-4	12
COC(=O)C(Cc1ccc(O)cc1)NC(=O)c1ccccc1 (centres undefined)	0	49*	0	4	1	16*	41*
CCn1nc(NC(=O)c2ccncc2)c2cc3cccc(C)c3nc21	-1	11	0	1	22	.	.
CC(=O)Nc1ccc(CN2C(=O)C(CCc3ccccc3)ON=C2c2cnccn2)cc1 (centres undefined)	.	5	0	.	.	.	.
CCOC(=O)c1ccc(NC(=O)Cn2ncc(Cl)c(Cl)c2=O)cc1	3	18	-3	1	-9	.	.
CCN1C/C(=C/c2ccc(OC)c(O)c2)C(=O)/C(=C/c2ccc(OC)c(O)c2)C1	1	-1	-5	38	-8	.	.
C=C1C(=O)C23CCC4C(C)(C(=O)OC)CCCC4(C)C2CCC1(O)C3 (centres undefined)	.	40*	0	.	.	22*	38*
O=C(Nc1nnc([C@@H]2C[C@H](O)[C@@H](CO)O2)s1)c1cccc2ccccc12	.	-5	1	.	.	.	.
